Measurements: ChEMBL document CHEMBL1129980, “New non-peptide endothelin-A receptor antagonists: synthesis, biological properties, and structure-activity relationships of 5-(dimethylamino)-N-pyridyl-,-N-pyrimidinyl-,-N-pyridazinyl-, and -N-pyrazinyl-1-naphthalenesulfonamides” (J Med Chem, 1997)

Tests used:
[1] = biological target: T1, Endothelin-1 receptor (Homo sapiens) (UniProt P25101); experiment: Percent inhibition at 10 uM of displacement of radiolabeled endothelin-1 [125-I]ET-1 from membranes prepared from cloned human Endothelin A receptor expressed in mouse erythroleukemic (MEL) cells; format: cell membranes
T1 sequence (whole entry): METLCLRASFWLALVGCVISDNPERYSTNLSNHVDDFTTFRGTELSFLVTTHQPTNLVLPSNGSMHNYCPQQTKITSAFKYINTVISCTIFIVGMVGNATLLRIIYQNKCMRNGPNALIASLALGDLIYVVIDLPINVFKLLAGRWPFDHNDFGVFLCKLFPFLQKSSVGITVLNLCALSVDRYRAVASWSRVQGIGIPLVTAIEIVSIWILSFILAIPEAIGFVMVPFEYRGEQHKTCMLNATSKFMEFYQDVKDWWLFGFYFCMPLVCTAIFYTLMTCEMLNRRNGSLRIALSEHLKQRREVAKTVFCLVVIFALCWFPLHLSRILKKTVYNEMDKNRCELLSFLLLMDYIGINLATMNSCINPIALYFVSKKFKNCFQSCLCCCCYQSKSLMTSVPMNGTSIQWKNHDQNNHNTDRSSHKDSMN

Endothelin-1 receptor [2] = biological target: T2, Endothelin-1 receptor (Homo sapiens, UniProt P25101); experiment: Inhibition of specific binding of [125-I]ET-1 to human endothelin A receptor
T2 sequence (P25101 whole entry): T1 sequence (whole entry)

Rattus norvegicus [3] = experiment: Mean dose ratio(MDR) for inhibition of pressor response 0.5 hr after oral administration of compound at 10 mg/kg to conscious, normotensive rats; format: functional
Summary of the method: (§1)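 Male Alderley Park Wistar rats (220–260 g, n = 6) were catheterized (arterial and venous) under Saffan anesthesia and tested conscious. Cumulative big ET-1 i.v. dose–response curves (0.1–4.0 nmol/kg) were run before and at set times after oral compound. The big ET-1 dose raising mean arterial pressure by 30 mmHg gave the dose-ratio shift, averaged to a mean dose ratio.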

Rattus norvegicus [4] = experiment: Mean dose ratio(MDR) for inhibition of pressor response 5 min after intravenous administration of compound at 10 mg/kg to pithed rats; format: functional
Summary of the method: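 Male Alderley Park Wistar rats (280–320 g, n = 4) were pithed under halothane, with arterial and venous catheters placed. Cumulative big ET-1 dose–response curves (0.1–4.0 nmol/kg) were run before and 5 min after i.v. compound. The big ET-1 dose raising mean arterial pressure by 30 mmHg gave the dose ratio, reported as a mean with 95% confidence limits.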

Rattus norvegicus [5] = experiment: Mean dose ratio(MDR) for inhibition of pressor response 3 hr after oral administration of compound at 10 mg/kg to conscious, normotensive rats; format: functional; summary of the method: as §1
[6] = Acidity constant was measured; format: ADME
Rattus norvegicus [7] = experiment: Mean dose ratio(MDR) for inhibition of pressor response 1 hr after oral administration of compound at 10 mg/kg to conscious, normotensive rats; format: functional; summary of the method: as §1
Rattus norvegicus [8] = experiment: Mean dose ratio(MDR) for inhibition of pressor response 5 hr after oral administration of compound at 10 mg/kg to conscious, normotensive rats; format: functional; summary of the method: as §1
Endothelin-1 receptor [9] = biological target: T2, Endothelin-1 receptor; experiment: Inhibition of specific binding of [125-I] ET-1 to human Endothelin A receptor
Summary of the method: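 Membranes from mouse erythroleukemic MEL-C88 cells expressing cloned human ETA were incubated with [125I]ET-1 (30 pM final) and competing ligands for 180 min at 30 °C. Incubation was stopped by filtration through GF/B filters, and bound radioligand was counted by gamma counting. pIC50 was taken from inhibition of specific binding; n is given per compound.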

Cavia porcellus = species on record: Cavia porcellus; experiment: Antagonism of ET-A induced contractile response in guinea pig portal vein; format: functional; conditions: read-out: pA2 (converted)
Summary of the method: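 A portal vein ring (about 4 mm) from guinea pigs of either sex (>250 g, n = 3–6) was held for isometric recording of circular muscle in oxygenated Krebs (95% O2/5% CO2) at 32 °C. After about 1.5 h equilibration, a cumulative partial big ET-1 curve was run in 3-fold steps up to >100 mg tension.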

Row | Compound | inhibition [1] | IC50 (Endothelin-1 receptor [2]) | other results
1 | COc1nc(C)cnc1NS(=O)(=O)c1cccc2c(N(C)C)cccc12 | 98% | 7.94 nM | –
2 | CN(C)c1cccc2c(S(=O)(=O)Nc3ncc(Cl)cn3)cccc12 | 84% | 1580 nM | –
3 | CN(C)c1cccc2c(S(=O)(=O)Nc3cccnc3)cccc12 | < 30% | – | –
4 | CN(C)c1cccc2c(S(=O)(=O)Nc3ncc(Br)nc3O)cccc12 | 81% | – | –
5 | Cc1nc(Br)cnc1NS(=O)(=O)c1cccc2c(N(C)C)cccc12 | 96% | 631 nM | –
6 | CN(C)c1cccc2c(S(=O)(=O)Nc3ccc(C#N)nn3)cccc12 | < 30% | – | –
7 | CCNc1cccc2c(S(=O)(=O)Nc3ncc(Br)nc3OC)cccc12 | 95% | 2.51 nM | –
8 | CN(C)c1cccc2c(S(=O)(=O)Nc3ccc(Cl)nc3)cccc12 | 81% | 1260 nM | –
9 | COc1ccc(NS(=O)(=O)c2cccc3c(N(C)C)cccc23)nn1 | 92% | 316 nM | –
10 | CN(C)c1cccc2c(S(=O)(=O)Nc3ccc(Cl)cc3)cccc12 | 30% | 7940 nM | –
11 | CN(C)c1cccc2c(S(=O)(=O)Nc3ccccn3)cccc12 | < 30% | – | –
12 | Cc1cnc(NS(=O)(=O)c2cccc3c(N(C)C)cccc23)cn1 | 91% | 1260 nM | –
13 | CN(C)c1cccc2c(S(=O)(=O)Nc3cnccn3)cccc12 | 58% | 1000 nM | –
14 | CN(C)c1cccc2c(S(=O)(=O)Nc3ncc(Br)nc3C#N)cccc12 | < 30% | – | –
15 | Cc1cc(NS(=O)(=O)c2cccc3c(N(C)C)cccc23)nnc1Cl | 64% | 5010 nM | –
16 | CN(C)c1cccc2c(S(=O)(=O)Nc3cnc(Br)nc3)cccc12 | 88% | 631 nM | –
17 | Cc1noc(NS(=O)(=O)c2cccc3c(N(C)C)cccc23)c1C [BMS-182874] | 98% | – | MDR (Rattus norvegicus [3]): 3.37; MDR (Rattus norvegicus [4]): 2.68; MDR (Rattus norvegicus [5]): 2.18; pKa [6]: 4.5; MDR (Rattus norvegicus [7]): 2.28; MDR (Rattus norvegicus [8]): 1.55
18 | Cc1cc(Cl)nnc1NS(=O)(=O)c1cccc2c(N(C)C)cccc12 | 89% | 398 nM | –
19 | CN(C)c1cccc2c(S(=O)(=O)Nc3ccc(I)cn3)cccc12 | 84% | 5010 nM | –
20 | Cc1ccc(NS(=O)(=O)c2cccc3c(N(C)C)cccc23)nn1 | 68% | 1580 nM | –
21 | CCOc1nc(Br)cnc1NS(=O)(=O)c1cccc2c(N(C)C)cccc12 | 92% | 501 nM | –
22 | CN(C)c1cccc2c(S(=O)(=O)Nc3cnc(Br)cn3)cccc12 | 96% | 126 nM | –
23 | CN(C)c1cccc2c(S(=O)(=O)Nc3ccc(Br)cc3)cccc12 | 72% | 3160 nM | –

Row | Compound | inhibition [1] | IC50 (Endothelin-1 receptor [2]) | other results
24 | Cc1ccc(NS(=O)(=O)c2cccc3c(N(C)C)cccc23)nc1 | 79% | 1580 nM | –
25 | COc1nc(Br)cnc1NS(=O)(=O)c1cccc2ccccc12 | 83% | – | –
26 | CN(C)c1cccc2c(S(=O)(=O)Nc3ncc(Br)cn3)cccc12 | 80% | 2000 nM | –
27 | CN(C)c1cccc2c(S(=O)(=O)Nc3ccc(Br)nc3)cccc12 | 95% | 251 nM | –
28 | CCCc1nc(Br)cnc1NS(=O)(=O)c1cccc2c(N(C)C)cccc12 | < 30% | – | –
29 | CN(C)c1cccc2c(S(=O)(=O)Nc3ncc(Br)[nH]c3=O)cccc12 | – | 5010 nM | –
30 | CN(C)c1cccc2c(S(=O)(=O)Nc3ccc(Cl)cn3)cccc12 | 95% | 2000 nM | –
31 | CN(C)c1cccc2c(S(=O)(=O)Nc3ccc(Cl)nn3)cccc12 | 70% | 200 nM | –
32 | COc1nc(Br)cnc1NS(=O)(=O)c1cccc2c(N(C)C)cccc12 | 93% | 63.1 nM | –
33 | CN(C)c1cccc2c(S(=O)(=O)Nc3ccc(Br)cn3)cccc12 | 91% | 1580 nM | –
34 | CCN(C)c1cccc2c(S(=O)(=O)Nc3ncc(Br)nc3OC)cccc12 | 99% | – | IC50 (Endothelin-1 receptor [9]): 12.6 nM
35 | CN(C)c1cccc2c(S(=O)(=O)Nc3ccc(Br)nn3)cccc12 | 95% | 251 nM | –
36 | COc1nc(Cl)cnc1NS(=O)(=O)c1cccc2c(N(C)C)cccc12 | 97% | 10 nM | Kb (Cavia porcellus): 63.1 nM; MDR (Rattus norvegicus [3]): 3.91; MDR (Rattus norvegicus [4]): 8.87; MDR (Rattus norvegicus [5]): 2.54; pKa [6]: 5; MDR (Rattus norvegicus [7]): 4.42; MDR (Rattus norvegicus [8]): 2.07
37 | CN(C)c1cccc2c(S(=O)(=O)Nc3ncc(Br)nc3OCc3ccccc3)cccc12 | < 30% | – | –
38 | CN(C)c1cccc2c(S(=O)(=O)Nc3cnc(Cl)cn3)cccc12 | 97% | 158 nM | –
39 | CCOc1ccc(NS(=O)(=O)c2cccc3c(N(C)C)cccc23)nn1 | 64% | 3980 nM | –
40 | Cc1nc(NS(=O)(=O)c2cccc3c(N(C)C)cccc23)ccc1Br | 54% | 10000 nM | –
41 | CN(C)c1cccc2c(S(=O)(=O)Nc3cccnn3)cccc12 | < 30% | – | –
42 | Cc1cc(Br)cnc1NS(=O)(=O)c1cccc2c(N(C)C)cccc12 | 94% | 316 nM | –
43 | CCc1nc(Br)cnc1NS(=O)(=O)c1cccc2c(N(C)C)cccc12 | 68% | 2510 nM | –
44 | CNc1cccc2c(S(=O)(=O)Nc3ncc(Br)nc3OC)cccc12 | 100% | 15.8 nM | –
45 | CN(C)c1cccc2c(S(=O)(=O)Nc3ncccn3)cccc12 | 54% | – | –
